From ChEMBL document CHEMBL3808372, “Identification of quinones as novel PIM1 kinase inhibitors” (Bioorg Med Chem Lett, 2016)

Experiments:
[1] = Cytotoxicity against human DU145 cells assessed as cell growth inhibition after 72 hrs by Alamar blue assay; format: functional, cell-based; settings: DU-145, 72 h
[2] = target: Activin receptor type-1B (Homo sapiens) (UniProt P36896); assay: Inhibition of human ACVR1B (187 to 505 amino acid residues) expressed in bacterial system assessed as enzyme activity at 10 uM by KINOMEScan assay; design: scale not given: the % may be the effect or the level left
In short: (§1)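 Competition binding screen on a 100-kinase KINOMEscan panel, compound tested at a single 10 μM concentration. Primary binding read-out expressed as % Ctrl = (test compound signal − positive control signal)/(negative control signal − positive control signal) × 100, with lower values meaning stronger binding.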

[3] = target: RAC-alpha serine/threonine-protein kinase (Homo sapiens) (UniProt P31749); assay: Inhibition of human Akt1 expressed in bacterial system assessed as enzyme activity at 10 uM by KINOMEScan assay; design: scale not given: the % may be the effect or the level left
In short: (§2)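 Commercial KINOMEscan binding panel of 100 kinases, test compound at 10 μM. Results are primary-screen binding interactions expressed as % Ctrl = (test compound signal − positive control signal)/(negative control signal − positive control signal) × 100. Lower % Ctrl means stronger binding.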

[4] = target: RAC-beta serine/threonine-protein kinase (Homo sapiens) (UniProt P31751); assay: Inhibition of human Akt2 expressed in bacterial system assessed as enzyme activity at 10 uM by KINOMEScan assay; design: scale not given: the % may be the effect or the level left; in short: as §2
[5] = target: Aurora kinase A (Homo sapiens) (UniProt O14965); assay: Inhibition of human AURKA (122 to 401 amino acid residues) assessed as enzyme activity at 10 uM by KINOMEScan assay; design: scale not given: the % may be the effect or the level left; in short: as §1
[6] = target: Serine/threonine-protein kinase Chk1 (Homo sapiens) (UniProt O14757); assay: Inhibition of human CHEK1 (1 to 289 amino acid residues) assessed as enzyme activity at 10 uM by KINOMEScan assay expressed in bacterial system assessed as enzyme activity at 10 uM by KINOMEScan assay; design: scale not given: the % may be the effect or the level left; in short: as §1
[7] = target: Casein kinase I isoform gamma-2 (Homo sapiens) (UniProt P78368); assay: Inhibition of full length human CSNK1G2 expressed in bacterial system assessed as enzyme activity at 10 uM by KINOMEScan assay; design: scale not given: the % may be the effect or the level left; in short: as §2
[8] = target: Serine/threonine-protein kinase DCLK1 (Homo sapiens) (UniProt O15075); assay: Inhibition of human DCAMKL1 (270 to 662 amino acid residues) assessed as enzyme activity at 10 uM by KINOMEScan assay; design: scale not given: the % may be the effect or the level left; in short: as §1
[9] = target: Receptor tyrosine-protein kinase erbB-4 (Homo sapiens) (UniProt Q15303); assay: Inhibition of human ERBB4 (690 to 994 amino acid residues) assessed as enzyme activity at 10 uM by KINOMEScan assay expressed in bacterial system assessed as enzyme activity at 10 uM by KINOMEScan assay; design: scale not given: the % may be the effect or the level left; in short: as §1
[10] = target: Mitogen-activated protein kinase 3 (Homo sapiens) (UniProt P27361); assay: Inhibition of full length human ERK1 expressed in bacterial system assessed as enzyme activity at 10 uM by KINOMEScan assay; design: scale not given: the % may be the effect or the level left; in short: as §2
[11] = target: Focal adhesion kinase 1 (Homo sapiens) (UniProt Q05397); assay: Inhibition of human FAK (402 to 696 amino acid residues) assessed as enzyme activity at 10 uM by KINOMEScan assay expressed in bacterial system assessed as enzyme activity at 10 uM by KINOMEScan assay; design: scale not given: the % may be the effect or the level left; in short: as §1
[12] = target: Inhibitor of nuclear factor kappa-B kinase subunit alpha (Homo sapiens) (UniProt O15111); assay: Inhibition of full length human IKK-alpha assessed as enzyme activity at 10 uM by KINOMEScan assay; design: scale not given: the % may be the effect or the level left; in short: as §1
[13] = target: Insulin receptor (Homo sapiens) (UniProt P06213); assay: Inhibition of human INSR (997 to 1318 amino acid residues) assessed as enzyme activity at 10 uM by KINOMEScan assay; design: scale not given: the % may be the effect or the level left; in short: as §1
[14] = target: Mitogen-activated protein kinase 9 (Homo sapiens) (UniProt P45984); assay: Inhibition of full length human JNK2 assessed as enzyme activity at 10 uM by KINOMEScan assay; design: scale not given: the % may be the effect or the level left; in short: as §1
[15] = target: Mast/stem cell growth factor receptor Kit (Homo sapiens) (UniProt P10721); assay: Inhibition of human KIT (571 to 952 amino acid residues) expressed in bacterial system assessed as enzyme activity at 10 uM by KINOMEScan assay; design: scale not given: the % may be the effect or the level left; in short: as §2
[16] = target: MAP kinase-interacting serine/threonine-protein kinase 1 (Homo sapiens) (UniProt Q9BUB5); assay: Inhibition of full length human MKNK1 assessed as enzyme activity at 10 uM by KINOMEScan assay; design: scale not given: the % may be the effect or the level left; in short: as §1
[17] = target: Mitogen-activated protein kinase 14 (Homo sapiens) (UniProt Q16539); assay: Inhibition of full length human p38-alpha expressed in bacterial system assessed as enzyme activity at 10 uM by KINOMEScan assay; design: scale not given: the % may be the effect or the level left; in short: as §2
[18] = target: Mitogen-activated protein kinase 11 (Homo sapiens) (UniProt Q15759); assay: Inhibition of full length human p38-beta expressed in bacterial system assessed as enzyme activity at 10 uM by KINOMEScan assay; design: scale not given: the % may be the effect or the level left; in short: as §1
[19] = target: Platelet-derived growth factor receptor alpha (Homo sapiens) (UniProt P16234); assay: Inhibition of human PDGFRA (575 to 1002 amino acid residues) assessed as enzyme activity at 10 uM by KINOMEScan assay; design: scale not given: the % may be the effect or the level left; in short: as §2
[20] = target: Phosphatidylinositol 4-phosphate 3-kinase C2 domain-containing subunit beta (Homo sapiens) (UniProt O00750); assay: Inhibition of human PIK3C2B (1 to 1634 amino acid residues) assessed as enzyme activity at 10 uM by KINOMEScan assay; design: scale not given: the % may be the effect or the level left; in short: as §2
[21] = target: Serine/threonine-protein kinase pim-2 (Homo sapiens) (UniProt Q9P1W9); assay: Inhibition of human PIM2 (1 to 291 amino acid residues) expressed in bacterial system assessed as enzyme activity at 10 uM by KINOMEScan assay; design: scale not given: the % may be the effect or the level left
In short: (§3)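 Single-concentration competition binding screen (KINOMEscan) across a 100-kinase panel at 10 μM. Primary binding read-out is reported as % of control: (test signal − positive-control signal)/(negative-control signal − positive-control signal) × 100. Lower values indicate stronger binding.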

[22] = target: Protein kinase C epsilon type (Homo sapiens) (UniProt Q02156); assay: Inhibition of human PRKCE (378 to 737 amino acid residues) assessed as enzyme activity at 10 uM by KINOMEScan assay; design: scale not given: the % may be the effect or the level left; in short: as §3
[23] = target: High affinity nerve growth factor receptor (Homo sapiens) (UniProt P04629); assay: Inhibition of human TRKA (475 to 790 amino acid residues) assessed as enzyme activity at 10 uM by KINOMEScan assay; design: scale not given: the % may be the effect or the level left; in short: as §2
[24] = target: Non-receptor tyrosine-protein kinase TYK2 (Homo sapiens) (UniProt P29597); assay: Inhibition of human TYK2 JH1 catalytic domain (877 to 1187 amino acid residues) assessed as enzyme activity at 10 uM by KINOMEScan assay; design: scale not given: the % may be the effect or the level left; in short: as §3
[25] = target: Serine/threonine-protein kinase ULK2 (Homo sapiens) (UniProt Q8IYT8); assay: Inhibition of human ULK2 (1 to 301 amino acid residues) assessed as enzyme activity at 10 uM by KINOMEScan assay; design: scale not given: the % may be the effect or the level left; in short: as §3
[26] = target: Vascular endothelial growth factor receptor 2 (Homo sapiens) (UniProt P35968); assay: Inhibition of human VEGFR2 (787 to 1253 amino acid residues) assessed as enzyme activity at 10 uM by KINOMEScan assay; design: scale not given: the % may be the effect or the level left; in short: as §2
[27] = target: Serine/threonine-protein kinase pim-3 (Homo sapiens) (UniProt Q86V86); assay: Inhibition of PIM3 (unknown origin)

Sequence of Non-receptor tyrosine-protein kinase TYK2 (Homo sapiens) (P29597 whole entry, the tested form may be a part): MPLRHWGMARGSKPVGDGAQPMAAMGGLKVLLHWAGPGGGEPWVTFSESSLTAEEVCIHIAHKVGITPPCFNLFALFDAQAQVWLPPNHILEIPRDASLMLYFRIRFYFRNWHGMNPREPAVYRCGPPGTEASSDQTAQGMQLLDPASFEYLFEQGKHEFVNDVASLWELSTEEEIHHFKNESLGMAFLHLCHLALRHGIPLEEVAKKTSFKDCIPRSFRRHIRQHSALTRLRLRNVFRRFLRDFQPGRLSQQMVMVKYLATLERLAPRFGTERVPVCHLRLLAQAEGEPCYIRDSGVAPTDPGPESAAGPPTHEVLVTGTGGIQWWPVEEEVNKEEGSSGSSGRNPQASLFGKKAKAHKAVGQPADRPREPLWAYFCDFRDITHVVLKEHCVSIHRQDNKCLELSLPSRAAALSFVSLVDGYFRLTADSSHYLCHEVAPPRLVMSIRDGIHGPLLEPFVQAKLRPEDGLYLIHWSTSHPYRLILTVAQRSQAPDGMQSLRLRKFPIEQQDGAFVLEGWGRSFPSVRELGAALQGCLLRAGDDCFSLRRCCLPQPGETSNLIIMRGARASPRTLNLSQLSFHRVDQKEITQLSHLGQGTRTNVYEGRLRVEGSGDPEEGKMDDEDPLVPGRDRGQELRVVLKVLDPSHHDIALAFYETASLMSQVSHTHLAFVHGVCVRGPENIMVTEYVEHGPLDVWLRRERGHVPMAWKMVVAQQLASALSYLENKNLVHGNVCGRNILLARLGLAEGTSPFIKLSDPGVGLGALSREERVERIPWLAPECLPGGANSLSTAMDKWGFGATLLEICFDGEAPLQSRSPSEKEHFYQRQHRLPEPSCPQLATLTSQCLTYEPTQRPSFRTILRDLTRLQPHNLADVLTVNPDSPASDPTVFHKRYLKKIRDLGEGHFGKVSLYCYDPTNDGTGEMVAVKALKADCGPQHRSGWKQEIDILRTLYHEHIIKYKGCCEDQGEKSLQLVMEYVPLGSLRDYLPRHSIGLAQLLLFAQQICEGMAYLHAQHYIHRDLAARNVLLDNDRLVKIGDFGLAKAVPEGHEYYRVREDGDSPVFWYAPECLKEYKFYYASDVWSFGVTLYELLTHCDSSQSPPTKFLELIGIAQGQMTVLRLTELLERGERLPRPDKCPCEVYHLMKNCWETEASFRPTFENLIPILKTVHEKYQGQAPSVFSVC
Sequence of Mitogen-activated protein kinase 14 (Homo sapiens) (Q16539 whole entry): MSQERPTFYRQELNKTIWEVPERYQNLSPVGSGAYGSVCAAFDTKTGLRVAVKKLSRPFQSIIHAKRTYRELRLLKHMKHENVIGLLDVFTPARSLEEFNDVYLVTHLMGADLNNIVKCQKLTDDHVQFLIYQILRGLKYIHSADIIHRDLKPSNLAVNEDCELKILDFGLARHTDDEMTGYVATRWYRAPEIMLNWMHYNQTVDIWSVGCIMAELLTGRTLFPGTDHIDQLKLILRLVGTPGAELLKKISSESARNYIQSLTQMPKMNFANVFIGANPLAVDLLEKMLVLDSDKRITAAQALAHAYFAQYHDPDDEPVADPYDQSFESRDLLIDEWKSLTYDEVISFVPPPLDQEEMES
Sequence of Aurora kinase A (Homo sapiens) (O14965 whole entry, the tested form may be a part): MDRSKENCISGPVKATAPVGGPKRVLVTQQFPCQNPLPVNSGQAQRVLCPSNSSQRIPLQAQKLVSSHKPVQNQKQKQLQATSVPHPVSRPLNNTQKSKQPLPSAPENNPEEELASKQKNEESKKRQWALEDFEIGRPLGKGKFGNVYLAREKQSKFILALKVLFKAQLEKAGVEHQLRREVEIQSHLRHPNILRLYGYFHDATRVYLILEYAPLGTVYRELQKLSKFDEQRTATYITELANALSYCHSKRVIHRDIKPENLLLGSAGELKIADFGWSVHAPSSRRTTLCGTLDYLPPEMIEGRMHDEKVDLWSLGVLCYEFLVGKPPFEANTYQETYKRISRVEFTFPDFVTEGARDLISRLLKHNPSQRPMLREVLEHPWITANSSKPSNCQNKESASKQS
Sequence of Platelet-derived growth factor receptor alpha (Homo sapiens) (P16234 whole entry, the tested form may be a part): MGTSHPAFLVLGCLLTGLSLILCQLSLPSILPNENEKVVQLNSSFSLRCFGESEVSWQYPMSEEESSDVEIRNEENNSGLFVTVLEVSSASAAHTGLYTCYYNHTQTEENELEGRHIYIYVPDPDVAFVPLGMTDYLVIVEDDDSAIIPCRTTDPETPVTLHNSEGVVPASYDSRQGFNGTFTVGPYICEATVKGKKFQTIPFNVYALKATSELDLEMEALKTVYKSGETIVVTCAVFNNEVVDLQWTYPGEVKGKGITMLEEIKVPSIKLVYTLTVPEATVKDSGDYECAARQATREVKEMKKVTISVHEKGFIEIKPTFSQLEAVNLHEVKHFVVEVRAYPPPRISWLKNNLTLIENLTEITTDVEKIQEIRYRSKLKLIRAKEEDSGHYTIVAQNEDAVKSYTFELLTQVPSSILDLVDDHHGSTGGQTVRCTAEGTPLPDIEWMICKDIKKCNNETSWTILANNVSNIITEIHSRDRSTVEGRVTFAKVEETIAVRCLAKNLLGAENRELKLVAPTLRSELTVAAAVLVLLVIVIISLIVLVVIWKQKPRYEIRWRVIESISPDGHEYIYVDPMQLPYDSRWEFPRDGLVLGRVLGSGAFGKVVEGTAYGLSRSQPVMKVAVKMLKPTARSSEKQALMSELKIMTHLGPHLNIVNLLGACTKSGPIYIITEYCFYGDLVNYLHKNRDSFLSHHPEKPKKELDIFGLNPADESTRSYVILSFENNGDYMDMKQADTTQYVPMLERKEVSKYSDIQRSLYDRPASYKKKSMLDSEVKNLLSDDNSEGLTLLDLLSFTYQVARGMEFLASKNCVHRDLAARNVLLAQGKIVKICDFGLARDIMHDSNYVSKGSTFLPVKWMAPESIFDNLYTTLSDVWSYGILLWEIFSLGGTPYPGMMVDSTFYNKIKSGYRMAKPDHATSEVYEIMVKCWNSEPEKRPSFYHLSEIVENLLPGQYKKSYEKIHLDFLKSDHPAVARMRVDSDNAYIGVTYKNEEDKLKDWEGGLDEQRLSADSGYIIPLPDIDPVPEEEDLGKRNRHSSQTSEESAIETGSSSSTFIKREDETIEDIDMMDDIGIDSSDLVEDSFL
Sequence of Vascular endothelial growth factor receptor 2 (Homo sapiens) (P35968 whole entry, the tested form may be a part): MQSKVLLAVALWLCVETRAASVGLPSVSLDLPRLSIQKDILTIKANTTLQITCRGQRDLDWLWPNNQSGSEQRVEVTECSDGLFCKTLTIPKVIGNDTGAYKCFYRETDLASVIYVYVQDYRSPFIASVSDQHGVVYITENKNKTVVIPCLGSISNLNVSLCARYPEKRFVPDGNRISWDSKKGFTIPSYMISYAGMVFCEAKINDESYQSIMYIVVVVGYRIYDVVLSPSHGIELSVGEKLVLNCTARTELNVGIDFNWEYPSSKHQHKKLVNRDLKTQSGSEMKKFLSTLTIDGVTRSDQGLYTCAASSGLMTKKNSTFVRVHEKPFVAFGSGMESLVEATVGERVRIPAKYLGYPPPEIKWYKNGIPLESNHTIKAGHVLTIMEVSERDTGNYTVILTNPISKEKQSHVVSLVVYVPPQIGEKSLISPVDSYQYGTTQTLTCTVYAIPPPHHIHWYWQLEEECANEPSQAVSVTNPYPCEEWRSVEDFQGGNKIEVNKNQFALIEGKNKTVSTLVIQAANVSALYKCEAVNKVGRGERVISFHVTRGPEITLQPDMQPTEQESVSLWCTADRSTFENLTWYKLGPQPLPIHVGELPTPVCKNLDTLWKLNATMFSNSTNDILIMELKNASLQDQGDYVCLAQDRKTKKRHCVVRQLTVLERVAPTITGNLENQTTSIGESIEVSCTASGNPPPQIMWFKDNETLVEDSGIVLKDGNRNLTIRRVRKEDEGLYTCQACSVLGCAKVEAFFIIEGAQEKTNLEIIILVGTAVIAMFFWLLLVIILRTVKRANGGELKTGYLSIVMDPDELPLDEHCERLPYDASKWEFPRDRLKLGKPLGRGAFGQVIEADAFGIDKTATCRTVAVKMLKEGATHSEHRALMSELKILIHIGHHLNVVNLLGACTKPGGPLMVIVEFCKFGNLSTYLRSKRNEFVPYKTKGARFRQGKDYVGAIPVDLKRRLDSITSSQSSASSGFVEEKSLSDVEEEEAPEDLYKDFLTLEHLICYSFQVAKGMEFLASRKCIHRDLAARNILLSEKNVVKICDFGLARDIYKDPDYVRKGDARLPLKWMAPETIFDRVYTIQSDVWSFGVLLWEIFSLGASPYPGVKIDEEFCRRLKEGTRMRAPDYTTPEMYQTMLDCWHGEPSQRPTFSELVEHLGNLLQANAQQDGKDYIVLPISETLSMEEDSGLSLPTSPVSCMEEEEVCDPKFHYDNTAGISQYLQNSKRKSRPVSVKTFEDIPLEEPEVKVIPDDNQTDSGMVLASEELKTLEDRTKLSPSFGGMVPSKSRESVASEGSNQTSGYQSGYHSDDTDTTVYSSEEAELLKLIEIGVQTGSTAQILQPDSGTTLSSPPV
Sequence of Serine/threonine-protein kinase pim-2 (Homo sapiens) (Q9P1W9 whole entry, looked up, the tested form may be a part): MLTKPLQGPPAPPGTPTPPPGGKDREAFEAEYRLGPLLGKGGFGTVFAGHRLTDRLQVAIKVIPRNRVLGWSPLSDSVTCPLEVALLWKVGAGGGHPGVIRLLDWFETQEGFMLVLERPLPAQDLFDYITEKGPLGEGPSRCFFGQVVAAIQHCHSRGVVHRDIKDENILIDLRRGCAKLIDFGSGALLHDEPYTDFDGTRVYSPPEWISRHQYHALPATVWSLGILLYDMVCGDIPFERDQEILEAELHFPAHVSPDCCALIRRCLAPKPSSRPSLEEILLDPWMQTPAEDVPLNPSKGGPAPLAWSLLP

O=C1C2=C(C(=O)c3c(O)ccc(O)c31)[C@@H](O)[C@@H](O)[C@@H](O)C2
IC50 [1]: 8.21 µM
Activity [2]: 90%
Activity [3]: 100%
Activity [4]: 100%
Activity [5]: 87%
Activity [6]: 79%
Activity [7]: 100%
Activity [8]: 90%
Activity [9]: 95%
Activity [10]: 100%
Activity [11]: 95%
Activity [12]: 87%
Activity [13]: 97%
Activity [14]: 84%
Activity [15]: 76%
Activity [16]: 45%
Activity [17]: 100%
Activity [18]: 92%
Activity [19]: 100%
Activity [20]: 100%
Activity [21]: 67%
Activity [22]: 92%
Activity [23]: 78%
Activity [24]: 57%
Activity [25]: 88%
Activity [26]: 100%
% of MOE kinase hits [27]: 29%
